The target in test [1] is T1, Serine protease 1 (Bos taurus, UniProt P00760).
T1 sequence (P00760 whole entry): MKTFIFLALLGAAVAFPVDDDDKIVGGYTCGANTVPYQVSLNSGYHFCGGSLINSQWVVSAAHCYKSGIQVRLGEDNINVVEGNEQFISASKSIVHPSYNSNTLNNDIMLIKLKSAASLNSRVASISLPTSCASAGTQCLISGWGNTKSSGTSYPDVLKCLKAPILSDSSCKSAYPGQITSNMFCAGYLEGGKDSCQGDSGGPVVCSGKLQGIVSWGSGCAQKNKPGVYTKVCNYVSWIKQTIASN
Description: Inhibitory concentration against bovine trypsin.

In test [2] the target is T2, Coagulation factor X (Homo sapiens, UniProt P00742). The test can be described thus: Inhibitory concentration against human Coagulation factor Xa (fXa).
T2 sequence (P00742 41-179 limits assumed): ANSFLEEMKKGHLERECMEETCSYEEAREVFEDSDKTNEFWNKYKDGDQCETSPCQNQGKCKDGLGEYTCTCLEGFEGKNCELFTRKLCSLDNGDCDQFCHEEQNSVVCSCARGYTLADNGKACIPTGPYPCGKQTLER
T2 sequence (P00742 235-488 limits assumed): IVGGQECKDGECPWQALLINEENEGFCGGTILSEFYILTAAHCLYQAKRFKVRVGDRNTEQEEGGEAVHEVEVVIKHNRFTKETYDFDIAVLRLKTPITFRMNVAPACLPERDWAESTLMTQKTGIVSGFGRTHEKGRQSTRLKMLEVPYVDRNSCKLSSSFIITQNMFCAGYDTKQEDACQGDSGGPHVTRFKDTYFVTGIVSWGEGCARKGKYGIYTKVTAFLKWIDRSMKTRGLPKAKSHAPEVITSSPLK
Test [3] concerns the target T2, Coagulation factor X. The test can be described thus: Inhibitory concentration against human Coagulation factor Xa(fXa). The essentials: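 4-Nitroaniline release was read by absorbance at 405 nm. Inhibitors were prepared as 40 mM DMSO stocks and tested at 500, 50 and 5 µM. Km and Ki were obtained by nonlinear regression, with known factor Xa inhibitors as reference.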

The target of test [4] is Prothrombin (Homo sapiens, UniProt P00734). Description: Inhibitory concentration against thrombin.

This passage reports Ki results from ChEMBL document CHEMBL1135884 (J Med Chem, 2002).

As usually defined, the Ki is a dissociation constant, usually derived from enzyme kinetics or from competition with a known ligand. A higher Ki goes with a looser hold on the target. In test [1], `N=C(N)c1cccc(C(=O)NCC(=O)NCC2CCC(CN)CC2)c1` (configuration not stated) had a Ki of 14000 nM.

For `CCOC(=O)[C@@H](Cc1ccc2ccccc2c1)NC(=O)c1cccc(C(=N)N)c1`, the Ki in test [2] stood at 2000 nM; in test [1], 12500 nM.

Turning to `N=C(N)c1cccc(C(=O)N[C@@H](C(=O)N2CCN(c3ccc(Cl)cc3)CC2)c2ccccc2)c1`, the Ki was found to be 16 nM in test [3], 1700 nM in test [1] and 1600 nM in test [4].

With `CC(=N)N1CCC(Oc2ccc(N(Cc3ccc4ccc(C(=N)N)cc4c3)S(=O)(=O)CC(=O)O)cc2)CC1` [YM-60828], the Ki in test [1] is 159 nM.

Compound `N=C(N)c1cccc(C(=O)N[C@@H](C(=O)N2CCC(C(=O)c3ccccc3)CC2)c2ccccc2)c1` returned a Ki in test [1] of 980 nM.

As to `N=C(N)c1cccc(C(=O)N[C@@H](C(=O)NCC2CCC(CN)CC2)c2ccccc2)c1` (some centres not stated), in test [1], the Ki worked out at 7400 nM. This Ki is about 7.6-fold higher than that of the compound before.

With `N=C(N)c1cccc(C(=O)N[C@@H](C(=O)OCCC2CCN(C(=N)N)CC2)c2ccccc2)c1`, the Ki in test [2] was 26 nM; in test [1], 1600 nM.

`N=C(N)c1ccccc1` [BENZAMIDINE] had a Ki in test [2] of 200 nM.
